Experimental data as given in ChEMBL document CHEMBL1128502, “Aziridine analogs of [[trans-(epoxysuccinyl)-L-leucyl]amino]-4-guanidinobutane (E-64) as inhibitors of cysteine proteases” (J Med Chem, 1995).

How the values were obtained:
[1] = molecular target: Cathepsin B (Rattus norvegicus) (UniProt P00787); assay: Second order rate constant for the inactivation of cathepsin B at pH 6.0 was reported; No time dependent inhibition observed
In short: (§1)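 Inactivation of cysteine protease was followed at 25 °C in 50 mM buffer with 0.2 M NaCl, 5 mM EDTA, 1 mM DTT and 10% acetonitrile. Buffers were citrate for pH 3.0–5.7, phosphate for pH 5.7–7.9 and borate for pH 7.9–9.0. The second-order constant kinac/Ki was obtained by the Tian and Tsou method.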

[2] = molecular target: Procathepsin L (Homo sapiens) (UniProt P07711); assay: Second order rate constant for the inactivation of cathepsin L at pH 5.5 was reported; in short: as §1
Chain of Procathepsin L (Homo sapiens) (P07711 114-333 limits assumed): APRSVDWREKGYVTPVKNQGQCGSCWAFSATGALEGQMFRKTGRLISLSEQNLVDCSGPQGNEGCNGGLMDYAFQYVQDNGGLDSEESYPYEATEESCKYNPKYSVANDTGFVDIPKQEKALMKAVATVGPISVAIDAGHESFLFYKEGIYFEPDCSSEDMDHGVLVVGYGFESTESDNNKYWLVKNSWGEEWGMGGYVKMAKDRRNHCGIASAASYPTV

Papain (Carica papaya) [3] = molecular target: T1, Papain (Carica papaya) (UniProt P00784); assay: Second order rate constant for the inactivation of papain at pH 6.5 was reported; in short: as §1
T1 sequence (whole entry): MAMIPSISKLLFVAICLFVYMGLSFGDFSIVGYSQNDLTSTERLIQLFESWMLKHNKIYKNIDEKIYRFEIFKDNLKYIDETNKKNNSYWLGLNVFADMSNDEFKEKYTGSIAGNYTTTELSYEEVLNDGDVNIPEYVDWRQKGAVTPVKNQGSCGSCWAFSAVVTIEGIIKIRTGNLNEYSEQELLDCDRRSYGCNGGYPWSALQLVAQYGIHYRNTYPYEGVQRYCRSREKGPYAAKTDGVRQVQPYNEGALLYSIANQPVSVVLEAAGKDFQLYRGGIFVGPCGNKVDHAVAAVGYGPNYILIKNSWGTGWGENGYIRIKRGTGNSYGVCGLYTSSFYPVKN

Papain (Carica papaya) [4] = molecular target: T1, Papain (Carica papaya); assay: Second order rate constant for the inactivation of papain at pH 6.5 was reported; No time dependent inhibition observed; in short: as §1
[5] = molecular target: Cathepsin B (Rattus norvegicus) (UniProt P00787); assay: Second order rate constant for the inactivation of cathepsin B at pH 6.0 was reported
[6] = molecular target: Procathepsin L (Homo sapiens) (UniProt P07711); assay: Second order rate constant for the inactivation of cathepsin L at pH 6.5 was reported; in short: as §1

Chain of Cathepsin B (Rattus norvegicus) (P00787 80-333 limits assumed): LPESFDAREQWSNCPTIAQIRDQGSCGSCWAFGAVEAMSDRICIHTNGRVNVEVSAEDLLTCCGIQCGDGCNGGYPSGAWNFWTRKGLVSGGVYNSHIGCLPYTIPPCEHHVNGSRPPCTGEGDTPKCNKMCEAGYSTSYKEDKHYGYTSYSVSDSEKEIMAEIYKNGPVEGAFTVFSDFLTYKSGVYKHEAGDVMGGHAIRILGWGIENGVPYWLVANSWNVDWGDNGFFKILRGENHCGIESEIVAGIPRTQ

CC(C)CNC(=O)[C@@H]1N[C@@H]1C(=O)N[C@@H](CC(C)C)C(=O)N1CCC[C@H]1C(=O)O
K inact/Ki [1]: No inhibition
K inact/Ki [2]: 6.7 M⁻¹ s⁻¹
K inact/Ki (Papain (Carica papaya) [3]): 1.8 M⁻¹ s⁻¹

CC(C)CNC(=O)[C@@H]1N[C@H]1C(=O)N[C@@H](CC(C)C)C(=O)N1CCC[C@H]1C(=O)O
K inact/Ki (Papain (Carica papaya) [4]): No inhibition
K inact/Ki [5]: 13 M⁻¹ s⁻¹
K inact/Ki [6]: 50 M⁻¹ s⁻¹

CC(C)CNC(=O)[C@H]1N[C@H]1C(=O)O
K inact/Ki (Papain (Carica papaya) [3]): 9.4 M⁻¹ s⁻¹
